In ChEMBL document CHEMBL1124975 (J Med Chem, 1990):
Values belong to the molecule of their own block, whether it stands above or below them.

Key:
[1] = (§1) Binding affinity towards 5-hydroxytryptamine 3 receptor by displacement of [3H]2 in Neuroblastoma-Glioma NG-108-15 cells
[2] = molecular target: T1, Serotonin 3 (5-HT3) receptor (Rattus norvegicus) (UniProt P35563+Q9JJ16); assay: Serotonin receptor antagonist activity was measured as ability to block the serotonin-induced Bezold-Jarisch reflex in rats after iv administration of 100 ug/Kg; assay type: functional, organism-based
How it was run: (§2)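 Anaesthetic and strain not given; rats dosed iv with test compound via a right femoral vein cannula. Serotonin 100 μg kg-1 iv was given through the same route 1 min after drug. Inhibition of the serotonin-induced bradycardia (Bezold-Jarisch reflex) was scored.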

[3] = molecular target: T1, Serotonin 3 (5-HT3) receptor (Rattus norvegicus); assay: Serotonin receptor antagonist activity was measured as ability to block the serotonin-induced Bezold-Jarisch reflex in rats after iv administration of 20 ug/Kg; assay type: functional, organism-based; how it was run: as §2
[4] = molecular target: T1, Serotonin 3 (5-HT3) receptor (Rattus norvegicus); assay: Serotonin receptor antagonist activity was measured as ability to block the serotonin-induced Bezold-Jarisch reflex in rats after iv administration of 2 ug/Kg; assay type: functional, organism-based; how it was run: as §2
[5] = molecular target: 5-hydroxytryptamine receptor 3A; assay: as §1
[6] = molecular target: T1, Serotonin 3 (5-HT3) receptor (Rattus norvegicus); assay: Serotonin receptor antagonist activity was measured as ability to block the serotonin-induced Bezold-Jarisch reflex in rats after iv administration of 10 ug/Kg; assay type: functional, organism-based; conditions: in the assay text read “2 ug/Kg” for “10 ug/Kg”; how it was run: as §2
[7] = molecular target: 5-hydroxytryptamine receptor 2A (Bos taurus, UniProt Q75Z89); assay: Binding affinity for 5-hydroxytryptamine 2 receptor was determined by using [3H]ketanserin as radioligand
[8] = molecular target: Sigma non-opioid intracellular receptor 1 (Homo sapiens, UniProt Q99720); assay: Binding affinity for Sigma opioid receptor was determined by using [3H](+)-3-(3-hydroxyphenyl)N-1-propyl-piperdine((+)-3-PPP) as radioligand
D(1A) dopamine receptor = D(1A) dopamine receptor (Mus musculus, UniProt Q61616); assay: Binding affinity for Dopamine receptor D1 was determined by using [3H]SCH-23390 as radioligand
[9] = molecular target: Beta-2 adrenergic receptor (Canis lupus familiaris, UniProt P54833); assay: Binding affinity for Beta adrenergic receptor was determined by using [3H]dihydroalprenolol as radioligand
[10] = molecular target: T2, 5-hydroxytryptamine receptor 2C (Rattus norvegicus, UniProt P08909); assay: Binding affinity for 5-hydroxytryptamine 1C receptor was determined by using [3H]- mesulergine as radioligand
T2 sequence (P08909 whole entry): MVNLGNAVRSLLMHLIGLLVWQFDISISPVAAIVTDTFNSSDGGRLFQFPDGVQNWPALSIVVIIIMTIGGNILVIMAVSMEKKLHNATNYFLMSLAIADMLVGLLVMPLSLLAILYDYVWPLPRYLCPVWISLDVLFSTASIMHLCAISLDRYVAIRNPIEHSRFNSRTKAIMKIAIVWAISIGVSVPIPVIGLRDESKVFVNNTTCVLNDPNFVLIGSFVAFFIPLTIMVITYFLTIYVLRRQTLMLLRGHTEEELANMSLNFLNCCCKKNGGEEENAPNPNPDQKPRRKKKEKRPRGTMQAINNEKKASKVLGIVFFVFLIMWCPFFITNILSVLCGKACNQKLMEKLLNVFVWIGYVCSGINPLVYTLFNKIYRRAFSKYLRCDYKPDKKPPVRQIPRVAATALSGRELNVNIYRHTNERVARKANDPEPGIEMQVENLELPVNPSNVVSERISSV

[11] = molecular target: 5-hydroxytryptamine receptor 1B (Rattus norvegicus) (UniProt P28564); assay: Binding affinity for 5-hydroxytryptamine 1B receptor was determined by using [3H]5-HT as radioligand
[12] = molecular target: GABA-A receptor; anion channel; assay: Displacement of [3H]flunitrazepam from GABA-A Benzodiazepine receptor; assay type: protein-complex assay
[13] = molecular target: T3, 5-hydroxytryptamine receptor 1A (Mus musculus, UniProt Q64264); assay: Binding affinity for 5-hydroxytryptamine 1A receptor was determined by using [3H]8-OH-DPAT as radioligand
T3 sequence (Q64264 whole entry): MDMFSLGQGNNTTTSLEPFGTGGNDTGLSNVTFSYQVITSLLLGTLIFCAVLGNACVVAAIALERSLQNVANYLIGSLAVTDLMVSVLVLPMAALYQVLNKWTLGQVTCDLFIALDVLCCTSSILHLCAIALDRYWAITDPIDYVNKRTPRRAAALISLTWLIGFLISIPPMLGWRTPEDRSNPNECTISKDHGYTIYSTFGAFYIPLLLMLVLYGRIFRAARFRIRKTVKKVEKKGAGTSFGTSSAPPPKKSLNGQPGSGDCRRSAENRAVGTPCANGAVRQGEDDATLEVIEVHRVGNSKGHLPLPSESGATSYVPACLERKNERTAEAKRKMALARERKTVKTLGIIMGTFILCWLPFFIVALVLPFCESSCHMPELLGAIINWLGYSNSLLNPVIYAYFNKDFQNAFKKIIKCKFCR

D(2) dopamine receptor = D(2) dopamine receptor (Homo sapiens, UniProt P14416); assay: Binding affinity for Dopamine receptor D2 was determined by using [3H]spiperone as radioligand
[14] = molecular target: Muscarinic acetylcholine receptor M3 (Rattus norvegicus, UniProt P08483); assay: Binding affinity for Muscarinic acetylcholine receptor was determined by using [3H]QNB as radioligand
Mu-type opioid receptor = Mu-type opioid receptor (Homo sapiens, UniProt P35372); assay: Binding affinity for Opioid receptor mu 1 was determined by using [3H]naloxone as radioligand
[15] = molecular target: T1, Serotonin 3 (5-HT3) receptor (Rattus norvegicus); assay: Serotonin receptor antagonist activity was measured as ability to block the serotonin-induced Bezold-Jarisch reflex in rats after iv administration of 5 ug/Kg; assay type: functional, organism-based; how it was run: as §2

5-hydroxytryptamine receptor 1B (Rattus norvegicus), sequence (P28564 whole entry, looked up): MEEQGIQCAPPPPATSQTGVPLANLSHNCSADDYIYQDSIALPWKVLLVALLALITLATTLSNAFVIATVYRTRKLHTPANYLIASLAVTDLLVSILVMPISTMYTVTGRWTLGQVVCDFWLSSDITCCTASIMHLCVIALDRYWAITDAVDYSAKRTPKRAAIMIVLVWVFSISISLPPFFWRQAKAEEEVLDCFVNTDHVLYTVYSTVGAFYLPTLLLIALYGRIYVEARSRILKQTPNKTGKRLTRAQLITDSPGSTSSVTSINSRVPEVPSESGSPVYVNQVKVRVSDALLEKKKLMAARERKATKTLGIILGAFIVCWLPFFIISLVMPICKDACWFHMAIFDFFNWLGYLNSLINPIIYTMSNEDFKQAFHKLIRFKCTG
D(2) dopamine receptor, sequence (P14416 whole entry): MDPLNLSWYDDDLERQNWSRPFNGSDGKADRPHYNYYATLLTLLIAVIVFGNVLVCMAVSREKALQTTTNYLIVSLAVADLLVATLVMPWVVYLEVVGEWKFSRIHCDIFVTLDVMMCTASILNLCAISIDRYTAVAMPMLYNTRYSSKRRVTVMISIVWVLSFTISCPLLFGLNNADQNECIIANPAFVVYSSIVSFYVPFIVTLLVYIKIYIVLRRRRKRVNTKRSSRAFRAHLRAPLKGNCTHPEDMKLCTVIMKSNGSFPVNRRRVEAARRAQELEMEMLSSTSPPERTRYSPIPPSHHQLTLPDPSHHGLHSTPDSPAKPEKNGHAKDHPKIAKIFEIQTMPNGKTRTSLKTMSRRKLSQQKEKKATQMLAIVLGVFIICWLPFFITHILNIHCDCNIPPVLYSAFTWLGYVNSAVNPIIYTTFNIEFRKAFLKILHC
Sigma non-opioid intracellular receptor 1, sequence (Q99720 whole entry): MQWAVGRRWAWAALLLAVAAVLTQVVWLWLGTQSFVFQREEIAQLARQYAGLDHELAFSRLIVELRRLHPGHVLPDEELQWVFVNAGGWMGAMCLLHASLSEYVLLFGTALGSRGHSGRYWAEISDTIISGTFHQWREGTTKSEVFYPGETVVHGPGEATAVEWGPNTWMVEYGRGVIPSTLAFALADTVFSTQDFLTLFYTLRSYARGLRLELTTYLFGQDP
Mu-type opioid receptor, sequence (P35372 whole entry): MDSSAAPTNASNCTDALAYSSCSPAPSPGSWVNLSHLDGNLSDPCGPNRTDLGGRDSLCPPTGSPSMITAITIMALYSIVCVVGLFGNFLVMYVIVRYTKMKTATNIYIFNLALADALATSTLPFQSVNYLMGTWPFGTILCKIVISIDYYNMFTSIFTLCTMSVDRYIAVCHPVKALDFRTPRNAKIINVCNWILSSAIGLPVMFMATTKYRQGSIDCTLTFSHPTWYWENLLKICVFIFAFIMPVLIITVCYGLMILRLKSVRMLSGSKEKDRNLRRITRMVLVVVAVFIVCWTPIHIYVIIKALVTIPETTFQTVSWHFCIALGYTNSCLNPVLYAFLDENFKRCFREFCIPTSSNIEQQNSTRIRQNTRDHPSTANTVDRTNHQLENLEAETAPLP
Muscarinic acetylcholine receptor M3, sequence (P08483 whole entry): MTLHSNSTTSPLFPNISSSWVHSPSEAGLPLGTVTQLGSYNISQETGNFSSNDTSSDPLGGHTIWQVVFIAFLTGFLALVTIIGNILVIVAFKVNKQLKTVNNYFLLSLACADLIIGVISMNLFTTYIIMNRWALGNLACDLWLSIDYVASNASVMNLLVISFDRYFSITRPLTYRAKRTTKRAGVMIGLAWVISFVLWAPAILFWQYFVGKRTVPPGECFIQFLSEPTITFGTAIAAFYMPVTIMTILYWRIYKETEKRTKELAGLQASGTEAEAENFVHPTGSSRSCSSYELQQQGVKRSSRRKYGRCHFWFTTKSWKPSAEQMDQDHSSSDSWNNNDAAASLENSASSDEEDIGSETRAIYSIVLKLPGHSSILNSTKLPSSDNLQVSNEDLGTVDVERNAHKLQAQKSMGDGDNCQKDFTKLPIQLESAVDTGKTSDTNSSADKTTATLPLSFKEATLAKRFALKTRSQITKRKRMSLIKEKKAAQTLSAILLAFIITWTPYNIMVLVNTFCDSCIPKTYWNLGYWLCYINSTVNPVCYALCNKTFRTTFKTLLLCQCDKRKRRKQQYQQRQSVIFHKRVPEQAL
D(1A) dopamine receptor, sequence (Q61616 whole entry): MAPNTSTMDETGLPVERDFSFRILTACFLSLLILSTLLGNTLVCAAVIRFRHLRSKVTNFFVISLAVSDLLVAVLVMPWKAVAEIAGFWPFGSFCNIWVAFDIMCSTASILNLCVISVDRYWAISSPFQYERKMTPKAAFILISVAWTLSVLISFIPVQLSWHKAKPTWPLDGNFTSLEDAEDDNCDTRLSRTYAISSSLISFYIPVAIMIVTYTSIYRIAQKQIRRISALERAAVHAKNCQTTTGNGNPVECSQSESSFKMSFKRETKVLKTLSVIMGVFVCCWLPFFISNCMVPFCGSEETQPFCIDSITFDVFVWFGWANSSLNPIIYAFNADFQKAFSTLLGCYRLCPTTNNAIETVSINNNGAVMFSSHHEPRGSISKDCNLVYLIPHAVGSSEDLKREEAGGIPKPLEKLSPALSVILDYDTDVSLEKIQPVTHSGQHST
5-hydroxytryptamine receptor 2A, sequence (Q75Z89 whole entry): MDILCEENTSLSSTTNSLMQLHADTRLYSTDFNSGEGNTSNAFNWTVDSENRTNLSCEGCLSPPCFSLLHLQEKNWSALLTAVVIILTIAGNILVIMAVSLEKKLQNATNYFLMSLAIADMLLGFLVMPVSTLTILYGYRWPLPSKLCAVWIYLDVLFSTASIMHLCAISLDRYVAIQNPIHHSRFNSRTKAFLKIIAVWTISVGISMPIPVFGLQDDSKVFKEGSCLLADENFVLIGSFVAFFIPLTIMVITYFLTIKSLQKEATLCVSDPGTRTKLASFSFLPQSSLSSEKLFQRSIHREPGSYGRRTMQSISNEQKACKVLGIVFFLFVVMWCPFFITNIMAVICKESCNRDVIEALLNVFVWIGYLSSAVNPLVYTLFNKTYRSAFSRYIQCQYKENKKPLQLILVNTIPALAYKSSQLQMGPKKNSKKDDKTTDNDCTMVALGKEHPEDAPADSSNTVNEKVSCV
Beta-2 adrenergic receptor, sequence (P54833 whole entry): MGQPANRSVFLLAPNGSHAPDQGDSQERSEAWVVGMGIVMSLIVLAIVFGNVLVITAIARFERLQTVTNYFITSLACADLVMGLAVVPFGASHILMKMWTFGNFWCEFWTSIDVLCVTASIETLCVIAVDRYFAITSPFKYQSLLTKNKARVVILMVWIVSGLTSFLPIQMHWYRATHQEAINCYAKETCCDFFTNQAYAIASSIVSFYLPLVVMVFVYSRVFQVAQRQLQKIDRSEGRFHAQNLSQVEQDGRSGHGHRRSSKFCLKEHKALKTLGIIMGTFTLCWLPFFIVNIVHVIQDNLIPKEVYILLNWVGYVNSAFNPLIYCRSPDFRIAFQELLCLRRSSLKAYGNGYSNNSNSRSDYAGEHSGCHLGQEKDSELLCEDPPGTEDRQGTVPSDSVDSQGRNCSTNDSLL

SMILES: c1cnc2c(-c3csc(Cc4c[nH]cn4)n3)cccc2c1
Ki [1]: 0.31 nM

inhibition [2]: 45.2%
SMILES: Cc1[nH]cnc1Cc1nc(-c2c[nH]c3ccccc23)cs1

SMILES: COc1c(-c2csc(Cc3[nH]cnc3C)n2)ccc2ccccc12
Ki [1]: 95 nM

SMILES: Cc1[nH]cnc1Cc1nc(-c2ccccc2C(F)(F)F)cs1
Ki [1]: 61 nM

inhibition [3]: 89.7%
SMILES: Cc1nccn1CC1CCc2c(c3ccccc3n2C)C1=O (stereo unspecified)

SMILES: N=C(N)NCCCOC(=O)c1c[nH]c2ccccc12
Ki [1]: 27 nM

inhibition [3]: 91.9% | inhibition [4]: 43% | Ki [5]: 1 nM
SMILES: Cc1[nH]cnc1Cc1nc(-c2cccc3cccnc23)cs1

SMILES: COc1ccc(-c2csc(Cc3[nH]cnc3C)n2)cc1
Ki [1]: 390 nM

SMILES: c1ccc(-c2csc(Cc3c[nH]cn3)n2)cc1
Ki [1]: 1 nM

SMILES: COc1ccc2ccccc2c1-c1csc(Cc2[nH]cnc2C)n1
Ki [1]: 400 nM

SMILES: Cc1[nH]cnc1Cc1nc(-c2ccc(Br)cc2)cs1
Ki [1]: 270 nM

inhibition [2]: 100% | inhibition [4]: 10.7%
SMILES: Cc1[nH]cnc1Cc1nc(-c2ccccc2)cs1

SMILES: N=C(N)NCCCCOC(=O)c1c[nH]c2ccccc12
Ki [1]: 29 nM

Ki [5]: 12 nM
SMILES: Cc1nc[nH]c1Cc1nc(-c2c[nH]c3ccccc23)cs1

SMILES: Cc1ccccc1-c1csc(Cc2[nH]cnc2C)n1
Ki [1]: 8.7 nM

inhibition [4]: 66.4% | Ki [5]: 1.94 nM
SMILES: Cc1[nH]cnc1Cc1nc(-c2ccccc2F)cs1

SMILES: Cc1ccc(-c2csc(Cc3[nH]cnc3C)n2)cc1
Ki [1]: 110 nM

SMILES: Cc1[nH]cnc1Cc1nc(-c2ccc(F)cc2)cs1
Ki [1]: 4.9 nM

inhibition [6]: 77.5%
SMILES: CN1[C@@H]2CC[C@H]1C[C@@H](OC(=O)c1c[nH]c3ccccc13)C2

SMILES: Cc1[nH]cnc1Cc1nc(-c2ccc(Cl)cc2)cs1
Ki [1]: 34 nM

SMILES: Cc1[nH]cnc1Cc1nc(-c2cccc(Br)c2)cs1
Ki [1]: 2 nM

SMILES: Cc1[nH]cnc1Cc1nc(-c2ccccc2O)cs1
Ki [1]: 1.5 nM

SMILES: COc1cccc(OC)c1-c1csc(Cc2[nH]cnc2C)n1
Ki [1]: 430 nM

SMILES: N=C(N)NCCOC(=O)c1c[nH]c2ccccc12
Ki [1]: 7.1 nM

SMILES: COc1cccc(-c2csc(Cc3[nH]cnc3C)n2)c1
Ki [1]: 2 nM

SMILES: Cc1[nH]cnc1Cc1nc(-c2cccc(Cl)c2)cs1
Ki [1]: 0.88 nM

Ki [7]: > 1000 nM | Ki [8]: > 1000 nM | Ki (D(1A) dopamine receptor): > 1000 nM | Ki [5]: 1.8 nM | Ki [9]: > 1000 nM | Ki [10]: > 1000 nM | Ki [11]: > 1000 nM | Ki [12]: > 1000 nM | Ki [13]: > 1000 nM | Ki (D(2) dopamine receptor): > 1000 nM | Ki [14]: > 1000 nM | Ki (Mu-type opioid receptor): > 1000 nM
SMILES: Cc1nc[nH]c1Cc1nc(-c2ccccc2)cs1

SMILES: N=C(N)NCc1nc(-c2c[nH]c3ccccc23)cs1
Ki [1]: 3.3 nM

SMILES: CN1[C@@H]2CC[C@H]1C[C@H](OC(=O)c1ccccc1)C2
Ki [1]: 329 nM

SMILES: CCOc1ccccc1-c1csc(Cc2[nH]cnc2C)n1
Ki [1]: 0.95 nM

SMILES: Cc1[nH]cnc1Cc1nc(-c2cccc(F)c2)cs1
Ki [1]: 3.7 nM

inhibition [2]: 100% | inhibition [4]: 57.9% | Ki [5]: 0.42 nM | inhibition [15]: 88.5%
SMILES: COc1ccccc1-c1csc(Cc2[nH]cnc2C)n1

SMILES: COc1ccccc1-c1csc(Cc2c[nH]cn2)n1
Ki [1]: 0.29 nM
